Data set [1] relates to Plasmodium falciparum. Nature of the data set: Antimalarial activity against asexual blood stage of Plasmodium falciparum 3D7 infected in human serum assessed as [3H]hypoxanthine incorporation incubated for 48 hrs prior to 3H]hypoxanthine addition measured after 24 hrs by liquid scintillation counting analysis. The format is functional, organism-based. To be noted: 3D7, Serum. The gist of the method:
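Synchronous ring-stage parasites (0.25% parasitaemia, 2.5% haematocrit) in RPMI 1640 with 10% heat-inactivated human serum, exposed to serially diluted compound for 48 h at 37°C. [3H]-hypoxanthine (0.5 μCi/well) then added for a further 24 h and counted by liquid scintillation. Inhibition is relative to 0.5% DMSO controls. IC50 by log-linear interpolation, mean (±SD) of three independent experiments, each in triplicate wells.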

Another data set deals with HepG2. Nature of the data set: Cytotoxicity against human HepG2 cells after 48 hrs. In kind it is ADME, cell-based. The note with it: HepG2, 48 h.
Data set [2] can be described thus: Selectivity index, ratio of IC50 for human HepG2 cells to IC50 for asexual blood stage of Plasmodium falciparum 3D7.
A further data set deals with Plasmodium berghei. In words: Antimalarial activity against exo-erythrocytic form of Plasmodium berghei infected in human HepG2 cells after 48 hrs. The format is functional, organism-based. To be noted: HepG2, 48 h. A digest of the protocol: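 HepG2-A16-CD81EGFP cells seeded 20–26 h before infection and given compound 18 h before infection (0.5% final DMSO). Infected with 1×10^3 luciferase-expressing P. berghei sporozoites per well, spun 3 min at 330xg, 37°C, then incubated 48 h at 37°C in 5% CO2. Read by luminescence. IC50 by four-parameter variable-slope nonlinear regression.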

Data set [3] can be described thus: Selectivity index, ratio of IC50 for human HepG2 cells to IC50 for exo-erythrocytic form of Plasmodium berghei.
The test system of data set [4] is Plasmodium falciparum. In words: Antimalarial activity against late stage gametocyte stage of Plasmodium falciparum NF54 after 72 hrs. In kind it is functional, organism-based. The note with it: NF54, 72 h. A digest of the protocol:
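Stage IV gametocytes of NF54-pfs16-GFP, magnetically isolated day 8 post induction, 33,000 per well. Incubated 72 h with compound under 5% CO2/5% O2/80% N2, then overnight with Mitotracker Red CM-H2XRos (0.07 ug/ml). IC50 by sigmoidal variable-slope fit, mean ±SD, two experiments in duplicate.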

Data set [5] deals with Plasmodium falciparum 3D7. In words: Inhibition of HDAC in Plasmodium falciparum 3D7 trophozoites assessed as histone H4 hyperacetylation level at 500 nM after 3 hrs by Western blotting analysis relative to control. The gist of the method: (§1)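 Synchronous trophozoite-stage 3D7 parasites incubated 3 h with 500 nM compound or 0.05% DMSO vehicle. Vehicle samples taken at 0 and 3 h. Saponin lysis and PBS washing, then 15% SDS-PAGE and immunoblotting. Anti-RAP2 monoclonal used as loading control; infrared fluorescent secondary detection.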

For data set [6], the system named is Plasmodium falciparum. In words: Inhibition of histone deacetylase in Plasmodium falciparum nuclear lysates at 1 uM by fluorescence assay. The gist of the method:
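Nuclear protein lysates prepared from trophozoite-stage P. falciparum with a nuclear extraction kit, tested at 1 μM compound in a fluorometric HDAC assay kit. Percent inhibition vs controls, mean (±SD) of two independent assays, each in duplicate.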

Data set [7] has as its system Plasmodium falciparum. Nature of the data set: Inhibition of Plasmodium falciparum recombinant histone deacetylase1 using HDAC substrate 3 as substrate at 1 uM by fluorescence assay. The gist of the method: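 Recombinant PfHDAC1 tested at 1 μM compound in a fluorometric HDAC assay kit with Fluorogenic HDAC substrate 3. Percent inhibition vs controls, mean (±SD) of two independent assays, each in duplicate.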

The nature of data set [8]: Selectivity index, ratio of IC50 for human HepG2 cells to IC50 for late stage gametocyte stage of Plasmodium falciparum NF54. To be noted: read-out: Ratio IC50. The format is toxicity, cell-based.
The subject of data set [9] is Plasmodium falciparum 3D7. Nature of the data set: Inhibition of HDAC in Plasmodium falciparum 3D7 trophozoites assessed as histone H3 hyperacetylation level at 500 nM after 3 hrs by Western blotting analysis relative to control. A digest of the protocol: as §1
Data set [10] is described as follows: Cytotoxicity against erythrocytes (unknown origin). The format is cell-based. To be noted: Erythrocyte.

Calls of active or inactive are those of the source. No cut-off for these calls is given here.

With `CCOc1ccc(C(=O)NOCCCCCC(=O)NO)cc1`, the IC50 (commonly the concentration at which inhibition is half-maximal) was 230 nM in the data set with Plasmodium falciparum [1], 7680 nM in the data set with HepG2 and 1370 nM with Plasmodium berghei. Besides, the selectivity ratio in data set [2] worked out at 33; in [3], 6.
Take `O=C(CCCCCONC(=O)c1ccc(F)cc1)NO`: the IC50 in the data set on Plasmodium falciparum [1] is 580 nM; with HepG2, 10300 nM; with Plasmodium berghei, 2310 nM; in the data set on Plasmodium falciparum [4], 2000 nM. In addition, the selectivity ratio in data set [2] amounted to 18; in data set [3], 4.
With `Cc1cc(C)cc(C(=O)NOCCCCCC(=O)NO)c1`, the IC50 in the data set with Plasmodium falciparum [1] came to 100 nM; in the data set with HepG2 it was 1260 nM; in the data set on Plasmodium berghei, 160 nM; with Plasmodium falciparum [4] it was 330 nM. The selectivity ratio worked out at 13 in [2], 8 in data set [3] and 4 in [8]. Also, the inhibition entry in data set [5] and in [9] was “Active” each time. For the same compound, the inhibition – broadly, the percentage by which the read-out fell short of the control – with Plasmodium falciparum [6] is 58.6%; in the data set on Plasmodium falciparum [7], 73.8%.
For `CC(C)c1ccc(C(=O)NOCCCCCC(=O)NO)cc1`, the IC50 in the data set with Plasmodium falciparum [1] was 120 nM; in the data set on HepG2, 8760 nM; with Plasmodium berghei, 1340 nM. Besides, the selectivity ratio in [2] came to 73; in data set [3], 7. Also, the inhibition result in [5] and in [9] was “Active” throughout. Also, the values for the inhibition with Plasmodium falciparum [6] and in the data set with Plasmodium falciparum [7] were 72.9% and 67.2%, respectively.
In the case of `CCCCc1ccc(C(=O)NOCCCCCC(=O)NO)cc1`, the IC50 stood at 260 nM in the data set with Plasmodium falciparum [1], 10800 nM in the data set on HepG2, 1790 nM in the data set on Plasmodium berghei and 5300 nM in the data set with Plasmodium falciparum [4]. Moreover, the selectivity ratio was determined as 41 in [2] and 6 in data set [3].
Take `Cc1ccccc1C(=O)NOCCCCCC(=O)NO`: the IC50 in the data set with Plasmodium falciparum [1] came to 1120 nM; in the data set with HepG2, 12700 nM; with Plasmodium berghei it was 2540 nM. The selectivity ratio turned out to be 11 in data set [2] and 5 in [3].
For `CCCOc1cccc(C(=O)NOCCCCCC(=O)NO)c1` the same measures were 240 nM, 7040 nM, 450 nM, 29 and 16.
For `CCCCOc1ccc(C(=O)NOCCCCCC(=O)NO)cc1`, the IC50 with Plasmodium falciparum [1] was 170 nM; in the data set on HepG2, above 50000 nM; in the data set with Plasmodium berghei, 2140 nM. The selectivity ratio is above 294 in data set [2] and above 23 in [3]. Also, the inhibition entry in [5] and in data set [9] was “Active” each time. Moreover, the inhibition in the data set with Plasmodium falciparum [6] came to 50.3%; with Plasmodium falciparum [7], 72.1%.
Compound `O=C(/C=C/c1ccccc1)N[C@@H](CCCCCC(=O)NO)C(=O)Nc1cccc2cccnc12` showed an IC50 in [10] of 1240 nM.
On to `Cc1ccc(C(=O)NOCCCCCC(=O)NO)cc1`, for which the IC50 was 220 nM in the data set with Plasmodium falciparum [1], 12100 nM in the data set on HepG2 and 1140 nM with Plasmodium berghei. Further, the selectivity ratio in data set [2] stood at 55; in [3], 11.
With `CC(C)(C)c1ccc(C(=O)NOCCCCCC(=O)NO)cc1`, the IC50 in the data set with Plasmodium falciparum [1] was 90 nM; in the data set with HepG2, 12500 nM; in the data set with Plasmodium berghei, 1870 nM; in the data set on Plasmodium falciparum [4], above 120000 nM. For the same compound, the selectivity ratio in [2] worked out at 139; in data set [3], 7. The inhibition result in data set [5] and in data set [9] was “Active” each time. Further, the inhibition is 48.3% in the data set on Plasmodium falciparum [6] and 68.6% in the data set on Plasmodium falciparum [7].
As to `O=C(CCCCCONC(=O)c1ccco1)NO`, the half-maximal inhibitory concentration (IC50) amounted to 620 nM with Plasmodium falciparum [1], 8030 nM in the data set on HepG2, 1130 nM with Plasmodium berghei and 1000 nM with Plasmodium falciparum [4]. Besides, the selectivity ratio is 13 in data set [2] and 7 in [3].
`O=C1C(O)=C([C@H]2CC[C@H](c3ccc(Cl)cc3)CC2)C(=O)c2ccccc21` [ATOVAQUONE]: it took 0.16 nM to reach half-maximal inhibition in the data set on Plasmodium berghei (IC50). In data set [3], the selectivity ratio was above 64100.
Consider `O=C(CCCCCONC(=O)c1ccc(C(F)(F)F)cc1)NO`, for which the half-inhibitory concentration (IC50) with Plasmodium falciparum [1] came out at 260 nM; with HepG2 it was 13000 nM; with Plasmodium berghei it was 1900 nM. Moreover, the figures for the selectivity ratio in data set [2] and in data set [3] were 50 and 7, respectively.
The like results for `CCCCCOc1ccc(C(=O)NOCCCCCC(=O)NO)cc1` were, in that order, 210 nM, above 50000 nM, 5140 nM, above 238 and above 10.
Consider `O=C(CCCCCONC(=O)c1ccccc1F)NO`, for which the IC50 in the data set with Plasmodium falciparum [1] was 730 nM; with HepG2 it was 9100 nM; with Plasmodium berghei, 1250 nM; in the data set with Plasmodium falciparum [4], above 120000 nM. Further, the results for the selectivity ratio in [2] and in data set [3] were 12 and 7, respectively.
Regarding `CCN(CC)CCCC(C)Nc1ccnc2cc(Cl)ccc12` (configuration not stated) [CHLOROQUINE], the IC50 in the data set on HepG2 and in the data set on Plasmodium berghei was above 10000 nM each time.
Take `Cc1ccc(C(=O)NOCCCCCC(=O)NO)cc1C`: the IC50 was 120 nM with Plasmodium falciparum [1], 3240 nM in the data set on HepG2, 310 nM with Plasmodium berghei and 250 nM in the data set with Plasmodium falciparum [4]. Also, the selectivity ratio in data set [2] was determined as 27; in data set [3] it was 10; in [8], 13. Besides, the inhibition result in data set [5] and in data set [9] was “Active” throughout. Also, the inhibition came to 93.3% in the data set on Plasmodium falciparum [6] and 82.6% with Plasmodium falciparum [7].
`O=C(CCCCCCC(=O)Nc1ccccc1)NO` [VORINOSTAT] displayed an IC50 in data set [10] above 2200 nM.
Compound `CC(/C=C/C(=O)NO)=C\[C@@H](C)C(=O)c1ccc(N(C)C)cc1` [TRICHOSTATIN] showed an IC50 in [10] of 200 nM. In addition, the inhibition result in data set [5] and in data set [9] was “Active” each time. The values for the inhibition in the data set on Plasmodium falciparum [6] and in the data set on Plasmodium falciparum [7] were 78.1% and 93.3%, respectively.
`CC(C)Oc1ccc(C(=O)NOCCCCCC(=O)NO)cc1`: the IC50 came out at 150 nM with Plasmodium falciparum [1], 9760 nM with HepG2 and 1360 nM with Plasmodium berghei. The selectivity ratio in data set [2] turned out to be 65; in [3] it was 7. The inhibition entry in data set [5] and in data set [9] was “Active” throughout. For the same compound, the inhibition in the data set on Plasmodium falciparum [6] was 9.3%; in the data set with Plasmodium falciparum [7], 62.4%.
Turning to `CCCOc1ccccc1C(=O)NOCCCCCC(=O)NO`, the concentration for half-maximal inhibition (IC50) with Plasmodium falciparum [1] was found to be 240 nM; in the data set on HepG2 it was 8120 nM; in the data set on Plasmodium berghei, 480 nM. The figures for the selectivity ratio in [2] and in [3] were 34 and 17, respectively.
As to `Cc1cccc(C(=O)NOCCCCCC(=O)NO)c1`, the IC50 was found to be 190 nM in the data set with Plasmodium falciparum [1], 4690 nM with HepG2, 660 nM in the data set with Plasmodium berghei and 430 nM in the data set with Plasmodium falciparum [4]. Moreover, the figures for the selectivity ratio in data set [2], in data set [3] and in data set [8] were 25, 7 and 11, respectively. The inhibition result in [5] and in data set [9] was “Active” throughout. Also, the inhibition came to 73.9% in the data set with Plasmodium falciparum [6] and 75.5% in the data set on Plasmodium falciparum [7].
With `O=C(CCCCCONC(=O)c1ccc(-c2ccccc2)cc1)NO`, the IC50 with Plasmodium falciparum [1] came out at 160 nM; in the data set on HepG2, 10200 nM; in the data set with Plasmodium berghei, 1830 nM; in the data set on Plasmodium falciparum [4], 500 nM. The figures for the selectivity ratio in data set [2], in data set [3] and in data set [8] were 64, 6 and 20, respectively. Besides, the inhibition result in [5] and in data set [9] was “Active” in each case. The results for the inhibition in the data set on Plasmodium falciparum [6] and in the data set on Plasmodium falciparum [7] were 89.3% and 64.2%, respectively.
Consider `COc1ccc2nc3cc(Cl)ccc3c(Nc3cc(CN4CCCC4)c(O)c(CN4CCCC4)c3)c2n1` [PYRONARIDINE], for which half-maximal inhibition in the data set with Plasmodium falciparum [4] (IC50) required 2700 nM.
For `CCCOc1ccc(C(=O)NOCCCCCC(=O)NO)cc1`, the IC50 in the data set with Plasmodium falciparum [1] was 210 nM; with HepG2, 16900 nM; with Plasmodium berghei, 5290 nM. Also, the results for the selectivity ratio in data set [2] and in data set [3] were 80 and 3, respectively.
Turning to `CCCCCCOc1ccc(C(=O)NOCCCCCC(=O)NO)cc1`, the IC50 is 350 nM in the data set on Plasmodium falciparum [1], above 50000 nM in the data set on HepG2 and 7910 nM with Plasmodium berghei. The selectivity ratio was above 143 in data set [2] and above 6 in data set [3].

The values above are taken from ChEMBL document CHEMBL3286295, “Discovery of HDAC inhibitors with potent activity against multiple malaria parasite life cycle stages” (Eur J Med Chem, 2014).
